Test results from ChEMBL document CHEMBL3792358, “Computer-aided identification of new histone deacetylase 6 selective inhibitor with anti-sepsis activity” (Eur J Med Chem, 2016).
Active and inactive are the calls of the source. The calls are words filed in the database; no cut-off is given here.

Experiments:
[1] = molecular target: Histone deacetylase (Homo sapiens) (UniProt Q13547+O15379+Q9UBN7+Q92769+Q9UQL6+Q8WUI4+Q9BY41+Q96DB2+P56524+Q9UKV0+Q969S8); experiment: Competitive inhibition of HDAC in human HeLa cells using Boc-acetyl-lysine-AMC as substrate at 25 to 50 uM incubated for 30 mins in dark by Lineweaver-Burk plot analysis; type: cell-based
Histone deacetylase [2] = type: cell-based, Homo sapiens; conditions: hela
[3] = molecular target: T1, Protein deacetylase HDAC6 (Homo sapiens, UniProt Q9UBN7); experiment: Inhibition of recombinant human HDAC6 using Fluor de Lys-SIRT1 as substrate incubated for 15 mins by fluorescence assay
T1 sequence (Q9UBN7 whole entry): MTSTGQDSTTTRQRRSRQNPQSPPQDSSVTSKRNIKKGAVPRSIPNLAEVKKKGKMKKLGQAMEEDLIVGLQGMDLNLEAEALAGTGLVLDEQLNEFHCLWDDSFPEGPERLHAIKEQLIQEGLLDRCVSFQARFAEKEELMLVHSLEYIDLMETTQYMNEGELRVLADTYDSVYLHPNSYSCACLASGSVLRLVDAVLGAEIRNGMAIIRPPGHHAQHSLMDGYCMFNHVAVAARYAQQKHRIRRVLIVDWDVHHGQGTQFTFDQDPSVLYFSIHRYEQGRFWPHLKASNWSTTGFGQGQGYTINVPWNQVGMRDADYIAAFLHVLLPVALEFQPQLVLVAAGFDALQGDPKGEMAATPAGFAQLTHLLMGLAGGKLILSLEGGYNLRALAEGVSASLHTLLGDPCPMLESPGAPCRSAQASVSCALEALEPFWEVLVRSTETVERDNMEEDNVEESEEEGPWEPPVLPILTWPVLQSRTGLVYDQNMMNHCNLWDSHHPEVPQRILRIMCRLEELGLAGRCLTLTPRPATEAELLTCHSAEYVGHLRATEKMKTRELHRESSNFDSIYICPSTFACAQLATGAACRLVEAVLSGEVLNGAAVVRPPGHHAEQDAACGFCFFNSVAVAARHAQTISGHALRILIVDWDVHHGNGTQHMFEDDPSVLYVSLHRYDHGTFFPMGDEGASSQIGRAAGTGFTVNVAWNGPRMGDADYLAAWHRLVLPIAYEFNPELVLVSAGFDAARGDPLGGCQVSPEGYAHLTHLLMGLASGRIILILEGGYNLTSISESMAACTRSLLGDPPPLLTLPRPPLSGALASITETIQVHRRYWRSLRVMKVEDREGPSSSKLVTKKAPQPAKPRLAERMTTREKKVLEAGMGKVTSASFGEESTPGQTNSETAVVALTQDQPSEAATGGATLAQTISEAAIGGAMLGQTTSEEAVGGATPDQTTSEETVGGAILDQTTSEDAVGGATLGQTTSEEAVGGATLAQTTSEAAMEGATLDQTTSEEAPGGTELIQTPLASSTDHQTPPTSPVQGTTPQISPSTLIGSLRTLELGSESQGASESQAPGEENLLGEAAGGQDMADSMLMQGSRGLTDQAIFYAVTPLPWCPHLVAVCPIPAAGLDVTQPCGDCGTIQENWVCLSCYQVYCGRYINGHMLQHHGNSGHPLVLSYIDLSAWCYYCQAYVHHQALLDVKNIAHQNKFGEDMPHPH

Histone deacetylase 1 [4] = molecular target: T2, Histone deacetylase 1 (Homo sapiens, UniProt Q13547)
T2 sequence (Q13547 whole entry): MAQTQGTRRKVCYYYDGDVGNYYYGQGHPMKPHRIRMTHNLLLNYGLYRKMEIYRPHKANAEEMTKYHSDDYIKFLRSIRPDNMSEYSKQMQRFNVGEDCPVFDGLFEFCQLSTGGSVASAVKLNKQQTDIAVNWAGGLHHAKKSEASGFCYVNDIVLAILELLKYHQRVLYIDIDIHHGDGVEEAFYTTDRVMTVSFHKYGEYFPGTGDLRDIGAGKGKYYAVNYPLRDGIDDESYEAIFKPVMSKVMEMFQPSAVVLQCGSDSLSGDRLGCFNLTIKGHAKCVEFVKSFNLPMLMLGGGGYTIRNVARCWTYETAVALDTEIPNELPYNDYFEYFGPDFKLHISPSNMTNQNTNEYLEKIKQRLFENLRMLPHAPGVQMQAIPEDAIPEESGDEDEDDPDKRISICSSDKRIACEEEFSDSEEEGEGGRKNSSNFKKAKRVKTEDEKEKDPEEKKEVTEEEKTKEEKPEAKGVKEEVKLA

[5] = molecular target: T3, Polyamine deacetylase HDAC10 (Homo sapiens, UniProt Q969S8); experiment: Inhibition of human recombinant HDAC10 using RHK-K(Ac)-AMC as substrate
T3 sequence (Q969S8 whole entry): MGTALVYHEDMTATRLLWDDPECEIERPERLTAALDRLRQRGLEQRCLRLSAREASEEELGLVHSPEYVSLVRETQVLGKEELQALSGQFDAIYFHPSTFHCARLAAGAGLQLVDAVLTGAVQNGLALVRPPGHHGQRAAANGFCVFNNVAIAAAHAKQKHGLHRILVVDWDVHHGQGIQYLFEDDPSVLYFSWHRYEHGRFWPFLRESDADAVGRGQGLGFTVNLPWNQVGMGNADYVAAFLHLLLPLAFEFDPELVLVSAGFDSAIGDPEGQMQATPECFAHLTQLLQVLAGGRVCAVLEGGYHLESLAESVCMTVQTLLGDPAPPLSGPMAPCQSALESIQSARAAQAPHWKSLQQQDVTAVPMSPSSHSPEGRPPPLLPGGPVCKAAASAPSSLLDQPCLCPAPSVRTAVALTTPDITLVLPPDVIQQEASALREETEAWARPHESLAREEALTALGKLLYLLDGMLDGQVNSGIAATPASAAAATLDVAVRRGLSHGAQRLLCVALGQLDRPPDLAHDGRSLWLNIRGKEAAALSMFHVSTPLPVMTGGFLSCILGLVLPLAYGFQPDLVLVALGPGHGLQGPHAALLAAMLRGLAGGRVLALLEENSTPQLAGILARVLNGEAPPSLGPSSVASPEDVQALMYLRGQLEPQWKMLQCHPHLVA

Mus musculus [6] = experiment: Antiinflammatory activity in ICR mouse model of LPS-induced endotoxemia assessed as inhibition of LPS-induced IL-6 mRNA expression in liver at 10 mg/kg, ip administered 2 hrs before and immediately after LPS injection by RT-PCR method; type: functional, organism-based
Summary of the method: (§1)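 Male ICR mice (27–29 g) given LPS; drug i.p. in 5% DMSO/saline 2 h before and immediately after LPS. Liver collected 6 h after LPS. Total RNA extracted and reverse-transcribed to cDNA; TNF-α and IL-6 mRNA measured by real-time RT-PCR relative to vehicle control.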

[7] = molecular target: Histone deacetylase 3/Nuclear receptor corepressor 2 (HDAC3/NCoR2) (Homo sapiens, UniProt O15379); type: cell-based
Chain of Histone deacetylase 3/Nuclear receptor corepressor 2 (HDAC3/NCoR2) (O15379 whole entry, the tested form may be a part): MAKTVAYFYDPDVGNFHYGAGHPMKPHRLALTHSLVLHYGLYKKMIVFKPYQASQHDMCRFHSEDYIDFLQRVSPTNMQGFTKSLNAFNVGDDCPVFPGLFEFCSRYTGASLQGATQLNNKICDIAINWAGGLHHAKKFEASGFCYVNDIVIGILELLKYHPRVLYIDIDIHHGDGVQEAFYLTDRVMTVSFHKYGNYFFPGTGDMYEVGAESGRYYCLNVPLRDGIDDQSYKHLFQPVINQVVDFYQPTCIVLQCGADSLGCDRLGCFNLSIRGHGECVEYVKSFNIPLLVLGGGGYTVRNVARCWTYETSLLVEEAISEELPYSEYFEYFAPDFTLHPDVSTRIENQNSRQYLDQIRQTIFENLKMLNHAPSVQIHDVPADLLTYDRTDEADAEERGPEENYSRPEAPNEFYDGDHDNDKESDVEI
Chain of Histone deacetylase 3/Nuclear receptor corepressor 2 (HDAC3/NCoR2) (Q9Y618 whole entry, further chain, the tested form may be a part): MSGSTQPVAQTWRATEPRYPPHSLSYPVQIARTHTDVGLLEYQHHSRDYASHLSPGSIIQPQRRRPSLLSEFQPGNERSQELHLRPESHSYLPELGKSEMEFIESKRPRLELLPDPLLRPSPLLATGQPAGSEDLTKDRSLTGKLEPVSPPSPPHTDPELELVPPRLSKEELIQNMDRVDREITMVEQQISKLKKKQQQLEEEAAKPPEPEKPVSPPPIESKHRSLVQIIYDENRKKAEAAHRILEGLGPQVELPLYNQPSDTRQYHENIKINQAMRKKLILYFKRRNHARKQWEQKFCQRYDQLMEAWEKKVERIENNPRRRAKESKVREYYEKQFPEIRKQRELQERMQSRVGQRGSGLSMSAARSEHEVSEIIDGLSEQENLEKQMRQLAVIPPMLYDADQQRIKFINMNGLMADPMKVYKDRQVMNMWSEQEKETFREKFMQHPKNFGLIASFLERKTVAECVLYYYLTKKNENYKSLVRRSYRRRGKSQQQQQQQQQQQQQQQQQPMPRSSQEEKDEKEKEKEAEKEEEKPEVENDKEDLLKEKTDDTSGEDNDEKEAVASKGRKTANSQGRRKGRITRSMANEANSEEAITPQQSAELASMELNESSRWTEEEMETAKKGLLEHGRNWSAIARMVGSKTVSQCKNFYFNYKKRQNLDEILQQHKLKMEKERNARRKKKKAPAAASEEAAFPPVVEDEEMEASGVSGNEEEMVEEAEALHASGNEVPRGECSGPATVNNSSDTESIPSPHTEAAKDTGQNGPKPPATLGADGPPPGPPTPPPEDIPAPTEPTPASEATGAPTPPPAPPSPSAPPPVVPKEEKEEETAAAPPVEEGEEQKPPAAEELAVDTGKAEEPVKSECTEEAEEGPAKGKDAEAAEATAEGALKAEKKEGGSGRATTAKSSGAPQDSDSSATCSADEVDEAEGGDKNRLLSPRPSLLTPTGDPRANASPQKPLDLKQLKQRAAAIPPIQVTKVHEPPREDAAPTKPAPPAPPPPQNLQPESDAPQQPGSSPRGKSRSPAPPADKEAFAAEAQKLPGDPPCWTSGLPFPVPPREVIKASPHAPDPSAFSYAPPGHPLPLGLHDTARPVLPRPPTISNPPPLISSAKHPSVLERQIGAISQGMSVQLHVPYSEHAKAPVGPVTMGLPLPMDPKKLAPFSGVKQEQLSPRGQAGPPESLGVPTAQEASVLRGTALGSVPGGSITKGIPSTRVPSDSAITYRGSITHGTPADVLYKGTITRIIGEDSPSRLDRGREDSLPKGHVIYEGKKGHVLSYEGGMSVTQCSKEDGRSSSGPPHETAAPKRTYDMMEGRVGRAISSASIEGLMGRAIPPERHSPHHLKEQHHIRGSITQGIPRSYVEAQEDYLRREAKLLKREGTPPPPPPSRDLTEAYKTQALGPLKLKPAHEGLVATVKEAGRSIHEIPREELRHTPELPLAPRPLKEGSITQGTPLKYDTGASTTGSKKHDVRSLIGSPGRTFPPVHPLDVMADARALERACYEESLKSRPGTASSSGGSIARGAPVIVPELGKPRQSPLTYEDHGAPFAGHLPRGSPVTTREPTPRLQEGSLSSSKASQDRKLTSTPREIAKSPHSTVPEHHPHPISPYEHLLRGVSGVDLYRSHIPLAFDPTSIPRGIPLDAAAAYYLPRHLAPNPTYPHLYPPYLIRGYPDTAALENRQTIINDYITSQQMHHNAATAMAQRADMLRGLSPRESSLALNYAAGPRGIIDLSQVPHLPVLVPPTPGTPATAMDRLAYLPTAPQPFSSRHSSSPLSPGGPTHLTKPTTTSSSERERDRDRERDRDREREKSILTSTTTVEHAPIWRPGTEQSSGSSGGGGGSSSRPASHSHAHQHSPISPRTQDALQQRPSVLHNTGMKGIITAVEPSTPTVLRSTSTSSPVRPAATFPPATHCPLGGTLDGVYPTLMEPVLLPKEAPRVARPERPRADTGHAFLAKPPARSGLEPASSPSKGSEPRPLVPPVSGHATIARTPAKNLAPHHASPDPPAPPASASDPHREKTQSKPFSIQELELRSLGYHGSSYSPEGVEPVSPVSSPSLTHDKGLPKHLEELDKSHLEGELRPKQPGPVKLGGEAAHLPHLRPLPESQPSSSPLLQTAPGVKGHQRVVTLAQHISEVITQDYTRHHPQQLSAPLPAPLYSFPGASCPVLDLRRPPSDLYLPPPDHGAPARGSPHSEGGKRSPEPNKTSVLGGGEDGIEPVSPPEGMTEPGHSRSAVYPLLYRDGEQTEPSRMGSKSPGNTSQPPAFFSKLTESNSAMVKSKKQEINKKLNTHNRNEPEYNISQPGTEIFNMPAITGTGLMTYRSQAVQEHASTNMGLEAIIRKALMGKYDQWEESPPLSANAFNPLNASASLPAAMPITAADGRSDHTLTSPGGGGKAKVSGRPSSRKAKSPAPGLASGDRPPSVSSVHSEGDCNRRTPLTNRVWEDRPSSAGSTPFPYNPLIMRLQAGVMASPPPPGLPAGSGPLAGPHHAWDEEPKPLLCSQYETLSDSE

Histone deacetylase 8 = molecular target: T4, Histone deacetylase 8 (Homo sapiens, UniProt Q9BY41); experiment: Inhibition of human recombinant C-terminal His-tagged HDAC8 (1 to 377 residues) expressed in insect cells using RHK-K(Ac)-K(Ac)-AMC as substrate incubated for 60 mins by fluorescence assay
T4 sequence (Q9BY41 whole entry): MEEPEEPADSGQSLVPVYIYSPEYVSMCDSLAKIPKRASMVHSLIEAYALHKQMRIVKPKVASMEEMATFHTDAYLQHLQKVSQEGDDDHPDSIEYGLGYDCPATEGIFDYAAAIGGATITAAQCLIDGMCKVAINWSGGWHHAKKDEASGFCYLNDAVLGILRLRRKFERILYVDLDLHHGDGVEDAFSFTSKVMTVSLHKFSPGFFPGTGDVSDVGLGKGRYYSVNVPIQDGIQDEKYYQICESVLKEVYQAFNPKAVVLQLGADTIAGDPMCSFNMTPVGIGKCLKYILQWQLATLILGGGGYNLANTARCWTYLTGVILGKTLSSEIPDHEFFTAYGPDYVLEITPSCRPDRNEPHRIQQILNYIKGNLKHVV

Histone deacetylase 4 = Histone deacetylase 4 (Homo sapiens, UniProt P56524); experiment: Inhibition of human recombinant N-terminal GST-tagged C-terminal His-tagged HDAC4 (627 to 1084 residues) expressed in insect cells using Boc-K(TFA)-AMC as substrate incubated for 60 mins by fluorescence assay
Histone deacetylase 7 = molecular target: T5, Histone deacetylase 7 (Homo sapiens, UniProt Q8WUI4); experiment: Inhibition of human recombinant N-terminal GST-tagged HDAC7 (518 to 991 residues) expressed in insect cells using Boc-K(TFA)-AMC as substrate incubated for 60 mins by fluorescence assay
T5 sequence (Q8WUI4 whole entry): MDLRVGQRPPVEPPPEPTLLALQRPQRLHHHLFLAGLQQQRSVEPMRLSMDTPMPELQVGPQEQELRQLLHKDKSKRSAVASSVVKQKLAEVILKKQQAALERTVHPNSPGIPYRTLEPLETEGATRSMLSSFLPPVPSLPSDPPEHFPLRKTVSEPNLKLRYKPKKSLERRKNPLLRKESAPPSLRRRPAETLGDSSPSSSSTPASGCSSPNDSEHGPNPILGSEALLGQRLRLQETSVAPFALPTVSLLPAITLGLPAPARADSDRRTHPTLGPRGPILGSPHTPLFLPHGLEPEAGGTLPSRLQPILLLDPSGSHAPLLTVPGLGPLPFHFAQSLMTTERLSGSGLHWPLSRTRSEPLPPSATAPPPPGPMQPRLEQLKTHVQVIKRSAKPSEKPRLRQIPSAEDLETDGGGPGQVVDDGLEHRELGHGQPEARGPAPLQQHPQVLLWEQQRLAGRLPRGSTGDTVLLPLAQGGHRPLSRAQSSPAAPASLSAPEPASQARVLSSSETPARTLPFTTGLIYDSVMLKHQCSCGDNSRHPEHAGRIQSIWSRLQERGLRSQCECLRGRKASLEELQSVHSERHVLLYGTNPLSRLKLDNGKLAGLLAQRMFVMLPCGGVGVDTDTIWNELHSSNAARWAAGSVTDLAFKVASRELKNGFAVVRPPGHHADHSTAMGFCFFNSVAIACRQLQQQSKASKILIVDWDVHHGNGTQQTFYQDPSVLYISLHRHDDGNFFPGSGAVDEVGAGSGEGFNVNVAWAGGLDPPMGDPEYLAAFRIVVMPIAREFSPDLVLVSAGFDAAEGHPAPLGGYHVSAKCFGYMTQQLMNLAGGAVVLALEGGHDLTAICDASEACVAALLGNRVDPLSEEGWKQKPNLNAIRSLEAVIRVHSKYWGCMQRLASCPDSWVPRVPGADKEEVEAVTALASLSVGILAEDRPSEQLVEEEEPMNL

RAW264.7 [8] = experiment: Antiinflammatory activity in mouse RAW264.7 cells assessed as inhibition of LPS-induced NO production at 0.5 to 2.5 uM relative to control; type: functional
HeLa = experiment: Cytotoxicity against human HeLa cells by MTS assay; type: cell-based
Mus musculus [9] = experiment: Antiinflammatory activity in ICR mouse model of LPS-induced endotoxemia assessed as inhibition of LPS-induced TNF-alpha mRNA expression in liver at 10 mg/kg, ip administered 2 hrs before and immediately after LPS injection by RT-PCR method; type: functional, organism-based; summary of the method: as §1
RAW264.7 [10] = experiment: Antiinflammatory activity in mouse RAW264.7 cells assessed as inhibition of LPS-induced IL-6 production at 0.5 to 2.5 uM relative to control; type: functional
RAW264.7 [11] = experiment: Antiinflammatory activity in mouse RAW264.7 cells assessed as inhibition of LPS-induced TNF-alpha production at 0.5 to 2.5 uM relative to control; type: functional
Histone deacetylase 1 [12] = molecular target: T2, Histone deacetylase 1; conditions: HeLa, 10 uM
Histone deacetylase 9 = Histone deacetylase 9 (Homo sapiens, UniProt Q9UKV0); experiment: Inhibition of human recombinant HDAC9 using trifluoroacetyl lysine as substrate
Chain of Histone deacetylase 9 (Q9UKV0 whole entry, the tested form may be a part): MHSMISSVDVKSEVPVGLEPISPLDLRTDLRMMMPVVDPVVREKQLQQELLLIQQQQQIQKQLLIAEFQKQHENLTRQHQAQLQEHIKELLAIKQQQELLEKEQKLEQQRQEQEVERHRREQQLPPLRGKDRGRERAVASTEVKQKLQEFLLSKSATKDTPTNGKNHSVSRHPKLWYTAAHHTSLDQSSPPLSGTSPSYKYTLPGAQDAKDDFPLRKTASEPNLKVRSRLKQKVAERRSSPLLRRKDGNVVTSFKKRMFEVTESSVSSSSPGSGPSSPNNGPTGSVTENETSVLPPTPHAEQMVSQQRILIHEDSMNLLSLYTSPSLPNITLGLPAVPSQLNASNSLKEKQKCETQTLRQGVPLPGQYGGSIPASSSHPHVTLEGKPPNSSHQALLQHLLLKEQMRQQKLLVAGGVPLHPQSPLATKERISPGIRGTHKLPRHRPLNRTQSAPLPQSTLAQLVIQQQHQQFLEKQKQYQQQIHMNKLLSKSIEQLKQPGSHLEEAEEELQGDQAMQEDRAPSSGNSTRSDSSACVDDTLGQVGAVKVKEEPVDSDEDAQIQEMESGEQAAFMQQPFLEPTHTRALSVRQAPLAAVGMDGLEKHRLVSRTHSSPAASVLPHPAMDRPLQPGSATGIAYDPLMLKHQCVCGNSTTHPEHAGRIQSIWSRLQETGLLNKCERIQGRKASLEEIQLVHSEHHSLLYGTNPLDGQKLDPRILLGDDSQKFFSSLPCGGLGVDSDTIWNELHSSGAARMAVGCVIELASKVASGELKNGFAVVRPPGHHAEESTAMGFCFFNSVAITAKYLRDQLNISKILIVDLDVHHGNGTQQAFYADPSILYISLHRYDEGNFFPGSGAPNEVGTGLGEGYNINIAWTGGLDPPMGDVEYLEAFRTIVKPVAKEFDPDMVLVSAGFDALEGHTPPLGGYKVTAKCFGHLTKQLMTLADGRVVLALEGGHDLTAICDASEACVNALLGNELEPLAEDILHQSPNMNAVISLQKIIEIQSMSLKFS

[13] = molecular target: T1, Protein deacetylase HDAC6; experiment: Inhibition of full length human recombinant N-terminal GST-tagged HDAC6 (1 to 1215 residues) expressed in sf9 cells using RHK-K(Ac)-AMC as substrate incubated for 90 mins by fluorescence assay
Histone deacetylase 2 = Histone deacetylase 2 (Homo sapiens, UniProt Q92769); experiment: Inhibition of full length human recombinant C-terminal GST-tagged HDAC2 (1 to 488 residues) expressed in insect cells using RHK-K(Ac)-AMC as substrate incubated for 60 mins by fluorescence assay
Chain of Histone deacetylase 2 (Q92769 whole entry, the tested form may be a part): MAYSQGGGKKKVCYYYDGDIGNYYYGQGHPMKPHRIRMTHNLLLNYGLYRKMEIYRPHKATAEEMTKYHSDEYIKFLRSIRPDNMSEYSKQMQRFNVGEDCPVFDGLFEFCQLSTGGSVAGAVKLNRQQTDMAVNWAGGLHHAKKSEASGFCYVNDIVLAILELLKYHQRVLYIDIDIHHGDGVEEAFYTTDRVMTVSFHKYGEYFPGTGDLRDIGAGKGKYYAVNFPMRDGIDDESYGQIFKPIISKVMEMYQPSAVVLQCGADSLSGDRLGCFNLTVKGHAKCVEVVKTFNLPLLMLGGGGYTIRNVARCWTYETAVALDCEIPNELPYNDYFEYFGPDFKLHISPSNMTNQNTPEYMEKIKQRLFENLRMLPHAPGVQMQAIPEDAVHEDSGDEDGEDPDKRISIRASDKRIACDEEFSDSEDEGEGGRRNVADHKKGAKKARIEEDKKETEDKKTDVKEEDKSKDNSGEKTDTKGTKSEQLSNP

Histone deacetylase 11 = molecular target: T6, Histone deacetylase 11 (Homo sapiens, UniProt Q96DB2); experiment: Inhibition of human recombinant N-terminal His-tagged HDAC11 (1 to 347 residues) expressed in insect cells/baculovirus expression system using RHK-K(Ac)-AMC as substrate by fluorescence assay
T6 sequence (Q96DB2 whole entry): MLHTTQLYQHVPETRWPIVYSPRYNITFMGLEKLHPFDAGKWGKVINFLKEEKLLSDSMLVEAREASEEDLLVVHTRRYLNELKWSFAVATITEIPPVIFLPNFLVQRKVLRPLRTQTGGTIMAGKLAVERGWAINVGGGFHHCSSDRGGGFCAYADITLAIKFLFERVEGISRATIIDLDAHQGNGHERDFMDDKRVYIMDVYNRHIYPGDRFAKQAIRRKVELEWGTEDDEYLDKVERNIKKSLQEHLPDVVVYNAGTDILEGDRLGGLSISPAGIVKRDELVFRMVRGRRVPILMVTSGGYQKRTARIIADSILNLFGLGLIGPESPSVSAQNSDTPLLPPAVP

Mus musculus [14] = experiment: Anti-sepsis activity in ICR mouse model of LPS-induced endotoxemia assessed as increase in survival rate at 20 mg/kg, ip administered 2 hrs before and immediately after LPS injection measured up to 10 days; type: functional
Summary of the method: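 Male ICR mice (27–29 g), LPS from E. coli O111:B4. Dosing was i.p. in vehicle (5% DMSO in saline) at 5, 10 or 20 mg/kg, given 2 h before and immediately after LPS. Groups were vehicle control, LPS, and LPS plus drug. Survival was followed up to 10 days and compared by log-rank analysis.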

Histone deacetylase 1 [15] = molecular target: T2, Histone deacetylase 1; experiment: Inhibition of full length human recombinant C-terminal FLAG-His-tagged HDAC1 (1 to 482 residues) expressed in Sf21 cells using RHK-K(Ac)-AMC as substrate incubated for 60 mins by fluorescence assay
Histone deacetylase [16] = experiment: Inhibition of HDAC in human HeLa cells using Boc-acetyl-lysine-AMC as substrate incubated for 24 hrs by fluorometric assay; type: cell-based
Histone deacetylase 5 = Histone deacetylase 5 (Homo sapiens, UniProt Q9UQL6); experiment: Inhibition of human recombinant C-terminal His-tagged HDAC5 (657 to 1123 residues) expressed in insect cells using Boc-K(TFA)-AMC as substrate incubated for 60 mins by fluorescence assay

O=C(CCS/C=C/c1ccccc1)NCCSCc1ccco1
inhibition [1]: Active | IC50 (Histone deacetylase [2]): 19.18 µM

O=C(CCS/C=C/c1ccccc1)NO
IC50 (Histone deacetylase [2]): 3.7 µM

O=C(CCCc1csc(/C=C/c2ccccc2)n1)NO
IC50 [3]: 0.199 µM | IC50 (Histone deacetylase 1 [4]): 13.8 µM | IC50 [5]: 78.3 µM | inhibition (Mus musculus [6]): Active | IC50 [7]: 17.8 µM | IC50 (Histone deacetylase 8): 1.54 µM | IC50 (Histone deacetylase 4): 19.7 µM | IC50 (Histone deacetylase 7): Not Active | inhibition (INH) (RAW264.7 [8]): 50% | IC50 (HeLa): 52 µM | inhibition (Mus musculus [9]): Active | inhibition (INH) (RAW264.7 [10]): 50% | inhibition (INH) (RAW264.7 [11]): 50% | inhibition (Histone deacetylase 1 [12]): inactive | IC50 (Histone deacetylase [2]): 1.48 µM | IC50 (Histone deacetylase 9): Not Active | IC50 [13]: 0.567 µM | IC50 (Histone deacetylase 2): > 10 µM | IC50 (Histone deacetylase 11): 32.8 µM | Activity (Mus musculus [14]): 40% | IC50 (Histone deacetylase 1 [15]): > 10 µM | IC50 (Histone deacetylase [16]): 0.37 µM | IC50 (Histone deacetylase 5): 26.6 µM

Cc1ncsc1CCn1cc(NC(=O)CCS/C=C\c2ccccc2)cn1
inhibition [1]: Active | IC50 (Histone deacetylase [2]): 29.8 µM
